{
  "source": "ChEMBL document CHEMBL1165950",
  "about": "“Design and synthesis of new potent anticancer pyrazoles with high FLT3 kinase inhibitory selectivity” (Bioorg Med Chem, 2010)",
  "type_in_all_cases": "functional",
  "key": {"OVCAR-4 [1]": {"tested_on": "OVCAR-4", "assay": "Cytotoxicity against human OVCAR4 cells assessed as cell growth at 0.001 uM after 48 hrs by sulforhodamine B assay", "settings": "OVCAR-4, 48 h, read-out: Activity"}, "NCI-H226": {"tested_on": "NCI-H226", "assay": "Cytotoxicity against human NCI-H226 cells assessed as cell growth at 10 uM", "settings": "read-out: Activity", "in_short": "(§1)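 NCI-60 screen: cells grown in RPMI 1640 with 5% FBS and 2 mM L-glutamine, plated at 5000–40,000 cells/well according to doubling time, and preincubated 24 h at 37 °C, 5% CO2. The single 10 µM dose (DMSO stock) was added, then incubated 48 h. Cells were TCA-fixed and stained with 0.4% SRB, read at 515 nm, and growth % calculated against time-zero and control plates.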"}, "BT-549": {"tested_on": "BT-549", "assay": "Growth inhibition of human BT549 cells after 48 hrs by sulforhodamine B assay", "settings": "BT-549, 48 h", "in_short": "(§2)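 NCI five-dose SRB assay in RPMI 1640 with 5% FBS and 2 mM L-glutamine. Cells were preincubated 24 h, then exposed 48 h at 37 °C to five concentrations (10-fold or half-log serial dilutions from DMSO stocks). TCA fixation, SRB staining, and absorbance at 515 nm followed. IC50 was taken where [(Ti−Tz)/(C−Tz)]×100 = 50, with Tz as time-zero cell density.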"}, "ACHN": {"tested_on": "ACHN", "assay": "Cytotoxicity against human ACHN cells assessed as cell growth at 100 nM after 48 hrs by sulforhodamine B assay", "settings": "read-out: Activity", "in_short": "(§3)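 NCI-60 five-dose screen. Cells were grown in RPMI 1640 with 5% FBS and 2 mM L-glutamine, plated at 5000–40,000 cells/well and preincubated for 24 h. Time-zero plates were TCA-fixed. DMSO-solubilized drug was added at five concentrations (10-fold or ½-log serial dilutions) for 48 h at 37 °C, 5% CO2. Cells were TCA-fixed, stained with 0.4% SRB and read at 515 nm. Percent growth used time-zero, control and test absorbances.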"}, "IGROV-1 [2]": {"tested_on": "IGROV-1", "assay": "Cytotoxicity against human IGROV1 cells assessed as cell growth at 0.001 uM after 48 hrs by sulforhodamine B assay", "settings": "IGROV-1, 48 h, read-out: Activity"}, "IGROV-1 [3]": {"tested_on": "IGROV-1", "assay": "Growth inhibition of human IGROV1 cells after 48 hrs by sulforhodamine B assay", "settings": "IGROV-1, 48 h", "in_short": "(§4)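 NCI 60-cell screen, five-dose mode. Cells grown in RPMI 1640 with 5% FBS and 2 mM L-glutamine and plated at 5000-40,000 cells/well according to doubling time. After 24 h preincubation, a Tz plate was TCA-fixed. Five concentrations (10-fold or 1/2 log dilutions) were applied for 48 h at 37 °C. SRB staining read at 515 nm. IC50 taken from [(Ti-Tz)/(C-Tz)]×100 = 50.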"}, "T47D": {"tested_on": "T47D", "assay": "Cytotoxicity against human T47D cells assessed as cell growth at 0.001 uM after 48 hrs by sulforhodamine B assay", "settings": "read-out: Activity"}, "[4]": {"assay": "Cytotoxicity against human Hs 578T cells assessed as cell growth at 100 nM after 48 hrs by sulforhodamine B assay", "settings": "read-out: Activity"}, "EKVX": {"tested_on": "EKVX", "assay": "Cytotoxicity against human EKVX cells assessed as cell growth at 0.01 uM after 48 hrs by sulforhodamine B assay", "settings": "read-out: Activity"}, "UACC-257 [5]": {"tested_on": "UACC-257", "assay": "Growth inhibition of human UACC257 cells after 48 hrs by sulforhodamine B assay", "settings": "UACC-257, 48 h", "in_short": "as §4"}, "U-251": {"tested_on": "U-251", "assay": "Cytotoxicity against human U251 cells assessed as cell growth at 0.01 uM after 48 hrs by sulforhodamine B assay", "settings": "U-251, 48 h, read-out: Activity"}, "OVCAR-3": {"tested_on": "OVCAR-3", "assay": "Cytotoxicity against human OVCAR-3 cells assessed as cell growth at 1 uM after 48 hrs by sulforhodamine B assay", "settings": "OVCAR-3, 48 h, read-out: Activity"}, "UACC-62": {"tested_on": "UACC-62", "assay": "Cytotoxicity against human UACC62 cells assessed as cell growth at 100 nM after 48 hrs by sulforhodamine B assay", "settings": "UACC-62, 48 h, read-out: Activity"}, "LOX IMVI": {"tested_on": "LOX IMVI", "assay": "Cytotoxicity against human LOXIMVI cells assessed as cell growth at 10 uM after 48 hrs by sulforhodamine B assay", "settings": "read-out: Activity"}, "SK-MEL-5 [6]": {"tested_on": "SK-MEL-5", "assay": "Cytotoxicity against human SK-MEL-5 cells assessed as cell growth at 100 nM after 48 hrs by sulforhodamine B assay", "settings": "SK-MEL-5, 48 h, read-out: Activity"}, "SK-MEL-5 [7]": {"tested_on": "SK-MEL-5", "assay": "Cytotoxicity against human SK-MEL-5 cells assessed as cell growth at 0.01 uM after 48 hrs by sulforhodamine B assay", "settings": "SK-MEL-5, 48 h, read-out: Activity"}, "OVCAR-4 [8]": {"tested_on": "OVCAR-4", "assay": "Growth inhibition of human OVCAR4 cells after 48 hrs by sulforhodamine B assay", "settings": "OVCAR-4, 48 h", "in_short": "as §4"}, "SW-620": {"tested_on": "SW-620", "assay": "Cytotoxicity against human SW620 cells assessed as cell growth at 10 uM", "settings": "read-out: Activity", "in_short": "as §1"}, "Malme-3M": {"tested_on": "Malme-3M", "assay": "Cytotoxicity against human MALME-3M cells assessed as cell growth at 0.01 uM after 48 hrs by sulforhodamine B assay", "settings": "read-out: Activity"}, "KM12 [9]": {"tested_on": "KM12", "assay": "Cytotoxicity against human KM12 cells assessed as cell growth at 10 uM after 48 hrs by sulforhodamine B assay", "settings": "KM12, 48 h, read-out: Activity"}, "KM12 [10]": {"tested_on": "KM12", "assay": "Cytotoxicity against human KM12 cells assessed as cell growth at 1 uM after 48 hrs by sulforhodamine B assay", "settings": "KM12, 48 h, read-out: Activity"}, "DU-145 [11]": {"tested_on": "DU-145", "assay": "Cytotoxicity against human DU145 cells assessed as cell growth at 10 uM after 48 hrs by sulforhodamine B assay", "settings": "DU-145, 48 h, read-out: Activity"}, "UACC-257 [12]": {"tested_on": "UACC-257", "assay": "Cytotoxicity against human UACC257 cells assessed as cell growth at 1 uM after 48 hrs by sulforhodamine B assay", "settings": "UACC-257, 48 h, read-out: Activity"}, "A498": {"tested_on": "A498", "assay": "Cytotoxicity against human A498 cells assessed as cell growth at 100 nM after 48 hrs by sulforhodamine B assay", "settings": "A498, 48 h, read-out: Activity", "in_short": "as §3"}, "SNB-75": {"tested_on": "SNB-75", "assay": "Cytotoxicity against human SNB75 cells assessed as cell growth at 100 nM after 48 hrs by sulforhodamine B assay", "settings": "SNB-75, 48 h, read-out: Activity"}, "A549": {"tested_on": "A549", "assay": "Cytotoxicity against human A549 cells assessed as cell growth at 1 uM after 48 hrs by sulforhodamine B assay", "settings": "A549, 48 h, read-out: Activity", "in_short": "as §3"}, "OVCAR-8": {"tested_on": "OVCAR-8", "assay": "Cytotoxicity against human OVCAR8 cells assessed as cell growth at 10 uM", "settings": "read-out: Activity", "in_short": "as §1"}, "M14": {"tested_on": "M14", "assay": "Cytotoxicity against human M14 cells assessed as cell growth at 100 nM after 48 hrs by sulforhodamine B assay", "settings": "M14, 48 h, read-out: Activity"}, "DU-145 [13]": {"tested_on": "DU-145", "assay": "Growth inhibition of human DU145 cells after 48 hrs by sulforhodamine B assay", "settings": "DU-145, 48 h", "in_short": "as §2"}, "[14]": {"settings": "read-out: LC50 (the source's name)"}},
  "data": [
    {"compound": "Cc1cc(O)cc(-c2nn(CC#N)cc2-c2ccnc(-c3ccc(Oc4ccccc4)cc3)c2)c1", "values": [
      {"measurement": "growth at 0.001 µM", "setting": "OVCAR-4 [1]", "result": 110, "unit": "%"},
      {"measurement": "growth at 10 µM", "setting": "NCI-H226", "result": 70.3, "unit": "%"},
      {"measurement": "GI50", "setting": "BT-549", "result": 2.66, "unit": "µM"},
      {"measurement": "TGI", "setting": "BT-549", "result": 11.2, "unit": "µM"},
      {"measurement": "CC50", "setting": "BT-549; [14]", "result": 43.1, "unit": "µM"},
      {"measurement": "growth at 0.1 µM", "setting": "ACHN", "result": 95, "unit": "%"},
      {"measurement": "growth at 0.001 µM", "setting": "IGROV-1 [2]", "result": 98, "unit": "%"},
      {"measurement": "GI50", "setting": "IGROV-1 [3]", "result": 1.74, "unit": "µM"},
      {"measurement": "TGI", "setting": "IGROV-1 [3]", "result": 3.75, "unit": "µM"},
      {"measurement": "CC50", "setting": "IGROV-1 [3]; [14]", "result": 8.07, "unit": "µM"},
      {"measurement": "growth at 0.001 µM", "setting": "T47D", "result": 95, "unit": "%"},
      {"measurement": "growth at 0.1 µM", "setting": "[4]", "result": 82, "unit": "%"},
      {"measurement": "growth at 0.01 µM", "setting": "EKVX", "result": 94, "unit": "%"},
      {"measurement": "GI50", "setting": "UACC-257 [5]", "result": 2.38, "unit": "µM"},
      {"measurement": "TGI", "setting": "UACC-257 [5]", "result": 8.38, "unit": "µM"},
      {"measurement": "CC50", "setting": "UACC-257 [5]; [14]", "result": 31.7, "unit": "µM"},
      {"measurement": "growth at 0.01 µM", "setting": "U-251", "result": 92, "unit": "%"},
      {"measurement": "growth at 1 µM", "setting": "OVCAR-3", "result": -63, "unit": "%"},
      {"measurement": "growth at 0.1 µM", "setting": "UACC-62", "result": 84, "unit": "%"},
      {"measurement": "growth at 10 µM", "setting": "LOX IMVI", "result": -86, "unit": "%"},
      {"measurement": "growth at 0.1 µM", "setting": "SK-MEL-5 [6]", "result": 94, "unit": "%"},
      {"measurement": "growth at 0.01 µM", "setting": "SK-MEL-5 [7]", "result": 93, "unit": "%"},
      {"measurement": "GI50", "setting": "OVCAR-4 [8]", "result": 4.56, "unit": "µM"},
      {"measurement": "TGI", "setting": "OVCAR-4 [8]", "result": 16, "unit": "µM"},
      {"measurement": "CC50", "setting": "OVCAR-4 [8]; [14]", "result": 48.6, "unit": "µM"},
      {"measurement": "growth at 10 µM", "setting": "SW-620", "result": 53.9, "unit": "%"},
      {"measurement": "growth at 0.01 µM", "setting": "Malme-3M", "result": 77, "unit": "%"},
      {"measurement": "growth at 10 µM", "setting": "KM12 [9]", "result": -100, "unit": "%"},
      {"measurement": "growth at 1 µM", "setting": "KM12 [10]", "result": -39, "unit": "%"},
      {"measurement": "growth at 10 µM", "setting": "DU-145 [11]", "result": -100, "unit": "%"},
      {"measurement": "growth at 1 µM", "setting": "UACC-257 [12]", "result": -7, "unit": "%"},
      {"measurement": "growth at 0.1 µM", "setting": "A498", "result": 84, "unit": "%"},
      {"measurement": "growth at 0.1 µM", "setting": "SNB-75", "result": 78, "unit": "%"},
      {"measurement": "growth at 1 µM", "setting": "A549", "result": -37, "unit": "%"},
      {"measurement": "growth at 10 µM", "setting": "OVCAR-8", "result": 37.2, "unit": "%"},
      {"measurement": "growth at 0.1 µM", "setting": "M14", "result": 94, "unit": "%"},
      {"measurement": "GI50", "setting": "DU-145 [13]", "result": 2.28, "unit": "µM"},
      {"measurement": "LC50", "setting": "DU-145 [13]", "result": 26.1, "unit": "µM"},
      {"measurement": "TGI", "setting": "DU-145 [13]", "result": 7.18, "unit": "µM"}
    ]}
  ]
}
